Source: ChEMBL document CHEMBL2163314, “Potent aminocyclitol glucocerebrosidase inhibitors are subnanomolar pharmacological chaperones for treating gaucher disease” (J Med Chem, 2012)
Where a chain is given by its changes, count along the chain named. The source made the active and inactive calls. No cut-off for these calls is given here.

Key:
[1] = target: T1, Lysosomal acid glucosylceramidase (Homo sapiens, UniProt P04062); experiment: Competitive inhibition of recombinant Imiglucerase using 4-methylumbelliferyl-beta-D-glucopyranoside as substrate preincubated for 30 mins before substrate addition at pH 5.2 by Dixon plot assay
T1 sequence (P04062 whole entry): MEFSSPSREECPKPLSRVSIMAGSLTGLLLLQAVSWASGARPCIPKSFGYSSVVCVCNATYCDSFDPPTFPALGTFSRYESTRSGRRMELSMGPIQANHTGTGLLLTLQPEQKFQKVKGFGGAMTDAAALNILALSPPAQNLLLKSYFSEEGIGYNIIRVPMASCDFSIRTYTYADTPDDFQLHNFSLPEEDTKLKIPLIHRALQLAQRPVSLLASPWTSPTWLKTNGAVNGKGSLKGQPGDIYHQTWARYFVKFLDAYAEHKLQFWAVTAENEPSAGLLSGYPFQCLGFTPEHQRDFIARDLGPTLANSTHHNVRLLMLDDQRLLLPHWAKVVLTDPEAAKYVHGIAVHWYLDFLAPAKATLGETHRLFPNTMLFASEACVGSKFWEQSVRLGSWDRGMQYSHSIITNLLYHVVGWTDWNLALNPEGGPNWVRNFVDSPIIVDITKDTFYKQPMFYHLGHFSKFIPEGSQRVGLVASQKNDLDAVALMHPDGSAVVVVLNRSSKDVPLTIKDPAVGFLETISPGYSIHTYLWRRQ

[2] = system: T2, Lysosomal acid glucosylceramidase (Homo sapiens), P04062 [N409S]; experiment: Agonist activity at glucosylceramidase N370S mutant in lymphoblast obtained from gauchers patient using 4-methylumbelliferyl-beta-D-glucopyranoside as substrate preincubated at 1 to 5000 nM for 3 days measured 2 hrs post substrate addition by fluorescence assay relative to untreated control; assay type: functional
T2 sequence (whole entry): T1 sequence (P04062 whole entry) with N409S
Summary of the method: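 Patient-derived N370S homozygous lymphoblasts (RPMI-1640, 15% FBS, 37 °C, 5% CO2; passages 5–16) seeded at 2 × 10^5 cells/well, exposed to compound for 3 days. Cells washed in PBS and lysed in water by sonication. Homogenate incubated with 6 mM 4-MU-β-glucoside in 0.1 M citrate phosphate pH 5.2 with 0.25% taurocholate and 0.1% Triton X-100, 37 °C, 2 h. Fluorescence read at 355/460 nm; activity normalized to untreated cells; triplicate.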

[3] = target: T3, Beta-galactosidase (Homo sapiens) (UniProt P16278); experiment: Inhibition of lysosomal beta-galactosidase in human fibroblast at 50 uM after 24 hrs
T3 sequence (whole entry): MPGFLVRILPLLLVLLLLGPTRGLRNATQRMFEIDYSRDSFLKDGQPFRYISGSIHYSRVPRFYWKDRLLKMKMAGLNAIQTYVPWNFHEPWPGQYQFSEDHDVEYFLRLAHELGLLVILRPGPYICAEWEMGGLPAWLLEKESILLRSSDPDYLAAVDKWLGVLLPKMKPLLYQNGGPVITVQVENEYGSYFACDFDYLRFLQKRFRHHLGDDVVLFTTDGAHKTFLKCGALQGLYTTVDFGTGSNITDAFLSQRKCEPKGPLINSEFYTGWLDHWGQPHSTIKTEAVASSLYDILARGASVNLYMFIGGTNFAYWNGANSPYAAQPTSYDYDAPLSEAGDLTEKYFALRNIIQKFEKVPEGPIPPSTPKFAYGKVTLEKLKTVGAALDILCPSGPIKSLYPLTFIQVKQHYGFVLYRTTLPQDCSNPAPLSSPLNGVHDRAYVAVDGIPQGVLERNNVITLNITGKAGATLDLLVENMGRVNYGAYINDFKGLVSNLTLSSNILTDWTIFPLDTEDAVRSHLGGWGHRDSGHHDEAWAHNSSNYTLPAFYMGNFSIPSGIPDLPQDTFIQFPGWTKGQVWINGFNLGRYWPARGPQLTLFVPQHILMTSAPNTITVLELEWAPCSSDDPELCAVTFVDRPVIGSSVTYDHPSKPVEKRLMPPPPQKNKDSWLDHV
Summary of the method: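 Wild-type human fibroblasts (DMEM, 10% FBS, passages 14–30) were plated overnight, then exposed to compound in fresh medium for 24 h at 37 °C, 5% CO2. Lysosomal enzyme activity was then assayed in intact monolayers after the medium was removed. Triplicate determinations.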

[4] = target: T1, Lysosomal acid glucosylceramidase; experiment: Binding affinity to recombinant imiglucerase using 4-methylumbelliferyl-beta-D-glucopyranoside as substrate preincubated for 30 mins before substrate addition by Dixon plot assay
[5] = target: T1, Lysosomal acid glucosylceramidase; experiment: Competitive inhibition of recombinant Imiglucerase using 4-methylumbelliferyl-beta-D-glucopyranoside as substrate preincubated for 30 mins before substrate addition at pH 7.0 by Dixon plot assay
[6] = target: T1, Lysosomal acid glucosylceramidase; experiment: Competitive inhibition of recombinant Imiglucerase using 4-methylumbelliferyl-beta-D-glucopyranoside as substrate preincubated for 30 mins before substrate addition at pH 5.2 by Lineweaver-Burk plot assay
Prunus dulcis = experiment: Inhibition of almond beta-glucosidase at 100 uM
[7] = target: T3, Beta-galactosidase (Homo sapiens); experiment: Inhibition of lysosomal beta-galactosidase in human fibroblast at 5 uM after 24 hrs
[8] = target: T4, Lysosomal acid glucosylceramidase (Homo sapiens) (UniProt P04062); experiment: Inhibition of lysosomal beta-glucosidase in human fibroblast using 4-methylumbelliferyl-beta-D-glucopyranoside as substrate preincubated at 5 uM for 24 hrs before substrate addition measured after 2 hrs by fluorimetry
T4 sequence (whole entry): T1 sequence (P04062 whole entry)
Summary of the method: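 Wild-type human fibroblasts (DMEM, 10% FBS; passages 14–30) plated overnight, then compound in fresh medium for 24 h at 37 °C, 5% CO2. Intact washed monolayers given PBS plus 200 mM acetate pH 4.0 and 5 mM 4-MU-β-glucoside, 37 °C for 2 h. Stopped by lysis in glycine/NaOH pH 10.6. Fluorescence at 355/460 nm; triplicate.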

| inhibition [7] | inhibition [8] [%] | SMILES | IC50 [1] [nM] | Activity [2] | inhibition [3] | Ki [4] [nM] | IC50 [5] [nM] | IC50 [6] [nM] | inhibition (Prunus dulcis) |
| --- | --- | --- | --- | --- | --- | --- | --- | --- | --- |
|  |  | CCCCCCCCCN[C@H]1[C@H](O)[C@@H](O)[C@H](O)[C@@H](O)[C@@H]1O | 3900 | inactive | inactive | 1900 | 780 | 3900 | inactive |
| inactive | > 39 | CCCCCCCCCN[C@H]1[C@H](O)[C@@H](O)[C@H](O)[C@@H](O)[C@H]1OCCCCCCCCC.Cl | 4 |  |  | 1 | 5 | 4 | inactive |
| < 16% | > 39 | CCCCCCCCCN(CCCCCCCCC)[C@@H]1[C@H](O)[C@H](O)[C@@H](O)[C@H](O)[C@H]1O.Cl | 1720 | inactive |  | 820 | 530 | 1720 | inactive |
|  |  | CCCCCCCCCN[C@H]1[C@H](O)[C@@H](O)[C@H](O)[C@@H](O)[C@@H]1OC.Cl | 4400 |  | inactive | 1580 | 670 | 4400 | inactive |
| < 16% | > 39 | CCCCCCCCCN[C@H]1[C@H](O)[C@@H](O)[C@H](O)[C@@H](O)[C@@H]1OCCCCCCCCC.Cl | 670 |  |  | 280 | 170 | 670 | inactive |
|  |  | CCCCCCCCCN[C@@H]1[C@H](O)[C@@H](O)[C@H](O)[C@@H](O)[C@@H]1O | 52600 | inactive | inactive | 17900 | 24900 | 52600 | inactive |
|  | > 39 | CCCCCCCCCO[C@H]1[C@@H](N)[C@H](O)[C@@H](O)[C@H](O)[C@H]1O.Cl | 450 |  | inactive | 130 | 120 | 450 | inactive |

| SMILES | inhibition [7] | inhibition [8] [%] | IC50 [1] [nM] | Activity [2] | inhibition [3] | Ki [4] [nM] | IC50 [5] [nM] | IC50 [6] [nM] | inhibition (Prunus dulcis) |
| --- | --- | --- | --- | --- | --- | --- | --- | --- | --- |
| CCCCCCCCCN[C@H]1[C@H](O)[C@@H](O)[C@H](O)[C@@H](O)[C@H]1OC.Cl |  | > 39 | 130 |  | inactive | 53 | 19 | 130 | inactive |
| CCCCCCCCCN[C@@H]1[C@H](O)[C@H](O)[C@@H](O)[C@H](O)[C@H]1O.Cl |  | > 39 | 80 |  | inactive | 32 | 25 | 80 | inactive |
